From ChEMBL document CHEMBL3098006, “Preparation of 8-hydroxyquinoline derivatives as potential antibiotics against Staphylococcus aureus” (Bioorg Med Chem Lett, 2014) come the findings set out here.

The subject of one test is Escherichia coli. As to the kind of experiment: Antibacterial activity against Escherichia coli assessed as growth inhibition after 24 hrs by broth dilution method. Type of test: functional. Put shortly: (§1)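 Serial broth dilution in 96-well microtitre plate, compounds from 50 µg/mL top concentration (stocks 50 mg/mL in DMSO); methicillin positive control for S. aureus (from 50 µg/mL), […]. Incubation 37 °C, 24 h; MIC taken as lowest concentration giving complete growth inhibition.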
A general note: Dilution methods test growth across graded concentrations, often in twofold steps.

Test [1] relates to Staphylococcus aureus. As to the kind of experiment: Antibacterial activity against Staphylococcus aureus assessed as growth inhibition after 24 hrs by broth dilution method. Type of test: functional. Put shortly: as §1
Test [2] can be described thus: Cytotoxicity against human NE3 cells assessed as cell shrinkage after 24 hrs by SRB assay. Type of test: cell-based. Put shortly:
(§2)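 HaCaT keratinocytes and NE3 normal esophageal cells trypsinised, washed, resuspended at about 1×10^5 cells/mL, seeded in 96-well plates 24 h, then exposed 24 h to compounds from 50 µg/mL; doxorubicin 4 µg/mL positive control, 0.1% DMSO vehicle. SRB staining after TCA fixation, absorbance 575 nm; three independent experiments in triplicate, mean ± SD.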
(In SRB staining, fixed cells bind dye roughly in proportion to their protein.)

The next test deals with HaCaT. As to the kind of experiment: Cytotoxicity against human HaCaT cells assessed as cell shrinkage after 24 hrs by SRB assay. The test is classed as cell-based. An outline of the steps: as §2
Test [3] concerns Staphylococcus aureus. As to the kind of experiment: Antibacterial activity against Staphylococcus aureus assessed as growth inhibition at 50 ug/mL after 24 hrs. The test is classed as functional. Put shortly:
(§3)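 Agar well diffusion: S. aureus diluted in broth, plated on nutrient agar, wells punched with sterile pipette and loaded with compound (amount per well as in line) or methicillin positive control. Incubation 37 °C, 24 h; inhibition zone recorded as radius in mm, mean ± SD of three results.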

Test [4] has as its system Staphylococcus aureus. The experiment in a line: Antibacterial activity against Staphylococcus aureus assessed as growth inhibition at 15 ug/mL after 24 hrs. The test is classed as functional. To be noted: read-out: IZ. An outline of the steps: as §3
For test [5], the system named is Staphylococcus aureus. As to the kind of experiment: Antibacterial activity against Staphylococcus aureus assessed as growth inhibition at 5 ug/mL after 24 hrs. Type of test: functional. The settings on record: read-out: IZ. Put shortly:
as §3

Each structure is given as a SMILES string. In brackets after ≈: the same amount, converted by molar mass.

What is called MIC is the smallest concentration in the dilution series that meets the test's criterion for growth inhibition. One may read the IC50 as the concentration that gives 50% inhibition.

For the molecule `Cc1ccc2cccc(OCc3ccccc3)c2n1`, the MIC with Escherichia coli and in the test on Staphylococcus aureus [1] was above 50 µg/mL each time.

Turning to `COc1cccc2c1C(=O)c1c(O)c3c(c(O)c1C2=O)C[C@@](O)(C(=O)CO)C[C@@H]3O[C@H]1C[C@H](N)[C@H](O)[C@H](C)O1` [DOXORUBICIN], the IC50 came to 1.89 µg/mL (≈ 3.48 µM) in test [2] and 3.26 µg/mL (≈ 6 µM) in the test on HaCaT.

As to `O=Cc1ccc2cccc(O)c2n1`, the MIC in the test on Escherichia coli was above 50 µg/mL; in the test with Staphylococcus aureus [1], 50 µg/mL (≈ 289 µM). Moreover, the results for the IC50 (in test [2]; in the test on HaCaT) were 16.1 µg/mL (≈ 92.7 µM) and 19.1 µg/mL (≈ 111 µM), respectively. Further, in the test with Staphylococcus aureus [3], the “inhibition zone (IZ)” value is listed as 7.5 mm.

Turning to `Cl.O=Cc1ccc2cccc(O)c2n1`, the MIC in the test with Escherichia coli is above 50 µg/mL; with Staphylococcus aureus [1] it was 50 µg/mL. The values for the IC50 (in test [2]; with HaCaT) were 18.1 µg/mL and 22.5 µg/mL, respectively. The zone of inhibition at 50 µg/mL in the test on Staphylococcus aureus [3] (Staphylococcus aureus, 24 h, read-out: IZ) is 4.4 mm.

Take `Cc1ccc2c(Br)cc(Br)c(O)c2n1` [BROQUINALDOL]: the MIC with Escherichia coli is above 50 µg/mL; with Staphylococcus aureus [1], 6.25 µg/mL (≈ 19.7 µM). In addition, the IC50 in test [2] worked out at 18.6 µg/mL (≈ 58.7 µM); with HaCaT, 22.5 µg/mL (≈ 70.9 µM). Further, the zone of inhibition at 15 µg/mL in the test with Staphylococcus aureus [4] is 7.43 mm.

Take `CC1(C)S[C@@H]2[C@H](NC(=O)[C@H](N)c3ccccc3)C(=O)N2[C@H]1C(=O)O` [AMPICILLIN]: the MIC in the test on Escherichia coli was 7.5 µg/mL (≈ 21.5 µM).

For `COc1cccc2ccc(C)nc12`, the MIC in the test on Escherichia coli and in the test with Staphylococcus aureus [1] was above 50 µg/mL in each case.

Take `CCCCOc1cccc2ccc(C)nc12`: the MIC with Escherichia coli and in the test with Staphylococcus aureus [1] was above 50 µg/mL in each case.

As for `COc1cccc(OC)c1C(=O)N[C@@H]1C(=O)N2[C@@H]1SC(C)(C)[C@@H]2C(=O)O` [METHICILLIN], the MIC in the test with Staphylococcus aureus [1] came out at 3.12 µg/mL (≈ 8.21 µM). Also, in the test with Staphylococcus aureus [5], the zone of inhibition at 5 µg/mL is 10.8 mm.

`Cc1ccc2cccc(OCCN3CCCCC3)c2n1`: the MIC with Escherichia coli and in the test with Staphylococcus aureus [1] was above 50 µg/mL each time.

On to `CCOc1cccc2ccc(C)nc12`, for which the MIC in the test on Escherichia coli and with Staphylococcus aureus [1] was above 50 µg/mL each time.
